# Only some compounds are listed: those with a hit (about 2.5% of all), similar ones and a draw of the others.
# MC4R barr agon: MC4R agonists recruiting beta-arrestin, primary screen, cell-based, luminescence, agonist arm of biased-ligand search; Melanocortin receptor 4 (Homo sapiens), P32245; U2OS MC4R beta-arrestin complementation; percent of melanotan II response, DMSO zero; activation, % at 8.9 µM; 0.98% of 360,000 active;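 active = activation above a per-plate cutoff, the mean activation of sample wells on that plate plus 3 SD, cut at about 8% in these data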
# Target sequence (P32245 whole entry, looked up): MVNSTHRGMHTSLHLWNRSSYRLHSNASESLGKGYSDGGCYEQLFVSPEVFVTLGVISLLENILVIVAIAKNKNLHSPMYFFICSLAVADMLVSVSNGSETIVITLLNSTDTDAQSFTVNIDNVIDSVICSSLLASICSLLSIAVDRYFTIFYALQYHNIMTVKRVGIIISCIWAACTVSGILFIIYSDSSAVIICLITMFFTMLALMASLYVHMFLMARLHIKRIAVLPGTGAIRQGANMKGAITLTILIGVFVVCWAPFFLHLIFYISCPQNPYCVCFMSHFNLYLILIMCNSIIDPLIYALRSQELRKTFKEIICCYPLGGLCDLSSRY
# NALP3 yeast inh: NALP3 inflammasome inhibitors in reconstituted yeast, primary screen, luminescence, uHTS | Yeast reconstituted NLRP3/ASC/caspase-1, beta-gal luminescence, 24 h | inhibition, % at 10 µM | 0.39% of 330,000 active | AID 2825, 2010;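 active = inhibition of 50% or more; inactive = inhibition below 50%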;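 note: plate controls were induced DMSO wells for no effect and uninduced yeast grown without galactose for full effect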
# TbMetRS inhib: T. brucei MetRS inhibitors, primary screen, biochemical, luminescence; purified T. brucei MetRS, ATP depletion, Kinase-Glo luminescence; AID 624268, 2012; methionyl-tRNA synthetase (Trypanosoma brucei brucei); 0.4% of 360,000 active; inhibition, % at 11.9 µM;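 active = inhibition above a per-plate cutoff of the control wells' mean inhibition plus 3 SD, cut at about 5.5% in these data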;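 note: 0% = DMSO wells median and 100% = median of wells with control inhibitor compound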
#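 Material: T. brucei methionyl-tRNA synthetase, purified; reagent: substrates ATP, L-methionine and bulk Escherichia coli tRNA; dosing: 11.9 µM single point; timing: 15 min plus 2 h at 25 °C; detection: luminescence of leftover ATP; evaluation: % inhibition; control set: DMSO-only wells as low control; replicates: singlicate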
# NALP1 yeast inh: NALP1 inflammasome inhibitors in reconstituted yeast, colorimetric, S. cerevisiae, triplicate retest | 0.61% of 280,000 active | S. cerevisiae NALP1/ASC/caspase-1 growth, X-gal OD620, 72 h | inhibition, % at 10 µM | AID 2071, 2009; in the data active = inhibition mostly above about 24%, no sharp cut-off; inactive = mostly below about 32%
# A1 inh: caspase 3/7 activation in MEF A1-2A-BIM cells, primary screen, A1 inhibitor project, cell-based, luminescence, HTS; 0.066% of 330,000 active; Caspase-Glo 3/7 luminescence, 3 h; percent of clofoctol response, vehicle zero; caspase activation, % (concentration not given with the values);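 active = over half of replicate activation scores above 10%, or exactly half above 10 with the replicate mean above 10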
# MC4R antag cAMP: MC4R antagonists of cAMP signaling, primary screen, cell-based, TR-FRET, antagonist arm of biased-ligand search. MC4R-expressing cells, MTII-stimulated cAMP, LANCE TR-FRET. inhibition, % at 6.5 µM. 0.48% of 360,000 active;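 active = inhibition above its plate's cutoff, the mean of tested wells on that plate plus 3 SD, cut at about 29% in these data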;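 note: 0% = Melanotan II alone and 100% = Melanotan II plus saturating MCL0020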
#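 System: U2OS cells stably expressing human melanocortin 4 receptor (MC4R). Reagent: Melanotan II challenge after compound preincubation. Doses: 6.5 µM. Times: 30-min compound, 1-h challenge, 1-h detection, room temperature. Measured by: TR-FRET with Eu-cAMP and labeled anti-cAMP, 671 nm. Replicates: singlicate.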
# TbMetRS confirm: T. brucei MetRS inhibitors, confirmation, biochemical, luminescence; shares compounds with TbMetRS inhib; inhibition, % at 11.9 µM; AID 624412, 2012; 93% of 1,400 active; T. brucei MetRS enzyme, luminescence (ATP depletion); in the data active = inhibition above about 7%
# Jurkat tox: Jurkat T cell cytotoxicity, cytotoxicity control for T. brucei MetRS inhibitor project, luminescence, high throughput | 12% of 1,400 active | inhibition, % at 8.3 µM | AID 624413, 2012 | Jurkat cells viability, ATP luminescence | shares compounds with TbMetRS inhib; in the data active = inhibition above about 15%;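 note: 0% = vehicle and 100% = reference inhibitor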
# Tb MetRS inh FP: T. brucei MetRS inhibitors, orthogonal assay for T. brucei MetRS inhibitor project, biochemical, fluorescence polarization. inhibition, % at 11.9 µM. shares compounds with TbMetRS inhib. purified T. brucei MetRS. 44% of 1,400 active. AID 651607, 2012; in the data active = inhibition above about 17%;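 note: 0% = vehicle wells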
# Starred values were filed as active, the others as inactive; ? = inconclusive; / = no result shown.
SMILES,MC4R barr agon,NALP3 yeast inh,TbMetRS inhib,NALP1 yeast inh,A1 inh,MC4R antag cAMP,TbMetRS confirm,Jurkat tox,Tb MetRS inh FP
O=C(CC1SC(=Nc2ccccc2)N(Cc2ccccn2)C1=O)Nc1ccc(Br)cc1 (stereo not drawn),3.3,5.9,19.0*,11.4,0.5,11.0,37.9*,2.6,15.9
COc1ccc(NC(=O)CC2C(=O)N(c3ccccc3)C(=O)N2CCc2cccs2)cc1 (stereo not drawn),0.3,5.8,32.3*,25.9,1.1,19.9,46.0*,-1.5,23.7*
O=C(Nc1cccnc1)c1cc(-c2cccnc2)nc2ccc(Br)cc12,1.8,1.9,-0.8,14.6,/,16.4,/,/,/
CCCN(CCC)C(=O)c1cn(C)c2ccc(S(=O)(=O)N3CCCC3)cc2c1=O,-3.5,14.6,0.2,15.2,0.2,2.8,/,/,/
C[C@H](NC(=O)c1nc[nH]c1C(=O)N1CCN(c2ccccc2)CC1)c1ccccc1,0.0,-1.2,-0.3,/,0.3,0.5,/,/,/
CN1CCc2c(C#N)c(N3CCCCC3)nc(NCc3ccccc3)c2C1,5.5,1.7,-0.4,6.7,0.8,15.9,/,/,/
Cc1ccc(C(=O)Nn2c(O)c(C=C3N=c4ccccc4=N3)sc2=S)cc1,0.9,4.8,7.5*,7.4,1.1,-11.2,14.1*,7.0,18.4*
CC(C)C[C@@H](CNCC(=O)[C@H](Cc1c[nH]c2ccccc12)NC(=O)c1[nH]cnc1C(=O)N[C@@H](C)CN)NC(=O)c1nc[nH]c1C(=O)N[C@@H](C)C(=O)O,-1.4,/,22.8*,/,/,1.9,36.7*,-1.2,10.3
CCCCNc1nc2ccccc2[nH]1,-1.7,-1.0,8.0*,46.8,0.3,-0.1,14.4*,1.7,6.1
COc1cccc2cc(CC(=O)c3ccccc3)c(=O)oc12,-0.1,10.2,-0.7,7.1,-0.2,-5.6,/,/,/
Cc1ccc(NC(=O)Cn2c([N+](=O)[O-])cnc2C)cc1,0.1,13.2,-0.4,10.7,-0.1,-0.2,/,/,/
COc1cc(CNCCN2CCOCC2)ccc1OCc1ccc(Cl)cc1Cl,-2.3,31.4,7.0*,8.9,-0.4,-1.5,15.2*,16.5*,7.5
Cc1sc2ncn(CC(=O)N3CCC(C(N)=O)CC3)c(=O)c2c1S(=O)(=O)N1CCOCC1,0.6,12.5,-0.7,9.1,0.5,-4.9,/,/,/
O=C1C=C(O)c2cccc(O)c2C1=O,-0.6,9.7,-0.9,3.1,-0.2,5.9,/,/,/
Cc1nc2ccc(C(=O)N(C)Cc3ccccc3)cn2c1N(C)C(=O)CCc1ccccc1,-1.4,/,-0.3,/,/,0.4,/,/,/
O=[N+]([O-])c1ccc(NCCNc2ccc(Cl)nn2)cc1,-2.5,15.5,11.1*,1.3,-1.4,12.9,18.1*,2.7,5.0
CCN(CC(=O)NCc1cccs1)C(=O)/C=C/c1cc(Br)ccc1OC(F)F,2.0,3.4,-0.5,/,?,-4.8,/,/,/
O=C(Cc1ccc(Cl)cc1)Nc1ccc(Br)cc1,1.8,31.3,6.1*,-5.5,-0.3,1.4,10.9*,4.6,5.7
Cc1ccc(S(=O)(=O)Nc2cccc(C(=O)NCc3ccc(S(N)(=O)=O)cc3)c2)cc1,-1.2,34.4,-0.4,16.9,0.3,-1.1,/,/,/
